Results published in PMC7004556 (Cancer Science, 2020).
Entries after “also recorded” stand apart in the source; their conditions may differ. Marks after values point to notes of the source that are not given here.

Key:
Phase I pharmacokinetics = format: in vivo, human; settings: for AUC(0‐t) / C avg / C max / C min / T max / AUC(0‐inf) / CL/F / T 1/2 / Vz/F: oral; for T max: median (range)
Outline: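 Plasma was sampled predose in all cycles and after dosing up to cycle 3. Plasma (100 µL) plus IS and 5 mmol/L ammonium hydrogen carbonate underwent solid-phase extraction, with methanol/formic acid elution. Drug in plasma and urine was quantified by LC-MS/MS: ODS column at 40°C, isocratic 40:60 water/acetonitrile-water with 15 mmol/L ammonium hydrogen carbonate, 0.25 mL/minute, positive-mode MRM. Parameters came from non-compartmental analysis.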

[1] = tested on: patients with advanced solid tumors; test: Phase I dose escalation: safety and tolerability; format: in vivo, human
Outline: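 Patients received a single 1 mg oral dose on cycle 0 day 1, then a washout on days 2-7. Oral once-daily dosing followed in 28-day cycles from day 8-10. Doses were escalated by mTPI design (target DLT rate 25% ± 5%). DLTs were assessed over cycles 0-1 against predefined haematological, non-haematological, calcification and hyperphosphataemia criteria. AEs were coded by MedDRA v20.1 and graded by CTCAE v4.03.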

[2] = repeated dose QD, 30 mg (n = 2), mean
[3] = repeated dose QD, 60 mg (n = 2), mean
[4] = repeated dose QD, 100 mg (n = 3), mean ± SD
[5] = repeated dose QD, 140 mg (n = 3), mean ± SD
[6] = repeated dose QD, 180 mg (n = 3), mean ± SD
[7] = single dose, 30 mg (n = 2), mean
[8] = single dose, 60 mg (n = 3), mean ± SD
[9] = single dose, 100 mg (n = 3), mean ± SD
[10] = single dose, 140 mg (n = 3), mean ± SD
[11] = single dose, 180 mg (n = 3), mean ± SD

CNC(=O)n1ccc2cc(Oc3ccnc(NC(=O)c4ccc(C5CCN(CCO)CC5)cc4)c3)c(OCCOC)cc21 [E7090]
Plasma concentrations at 72 hours after dosing (Phase I pharmacokinetics; 1‐16‐mg cohorts): below the limit of quantification
AUC(0‐t) (Phase I pharmacokinetics; [2]): 162 ng·h/mL
C avg (Phase I pharmacokinetics; [2]): 7 ng/mL
C max (Phase I pharmacokinetics; [2]): 13 ng/mL
C min (Phase I pharmacokinetics; [2]): 5 ng/mL
T max (Phase I pharmacokinetics; repeated dose QD, 30 mg (n = 2)): 4 (3‐5) h
AUC(0‐t) (Phase I pharmacokinetics; [3]): 507 ^a h × ng/mL
C avg (Phase I pharmacokinetics; [3]): 21 ^a ng/mL
C max (Phase I pharmacokinetics; [3]): 51 ^a ng/mL
C min (Phase I pharmacokinetics; [3]): 11 ^a ng/mL
T max (Phase I pharmacokinetics; repeated dose QD, 60 mg (n = 2)): 3 (2‐3) ^a h
AUC(0‐t) (Phase I pharmacokinetics; [4]): 1340 ± 437 ng·h/mL
C avg (Phase I pharmacokinetics; [4]): 56 ± 18 ng/mL
C max (Phase I pharmacokinetics; [4]): 116 ± 4 ng/mL
C min (Phase I pharmacokinetics; [4]): 22 ± 9 ng/mL
T max (Phase I pharmacokinetics; repeated dose QD, 100 mg (n = 3)): 3 (2‐5) h
AUC(0‐t) (Phase I pharmacokinetics; [5]): 4700 ± 3380 ng·h/mL
C avg (Phase I pharmacokinetics; [5]): 196 ± 141 ng/mL
C max (Phase I pharmacokinetics; [5]): 372 ± 173 ng/mL
C min (Phase I pharmacokinetics; [5]): 117 ± 116 ng/mL
T max (Phase I pharmacokinetics; repeated dose QD, 140 mg (n = 3)): 5 (3‐5) h
AUC(0‐t) (Phase I pharmacokinetics; [6]): 3860 ± 764 ng·h/mL
C avg (Phase I pharmacokinetics; [6]): 161 ± 32 ng/mL
C max (Phase I pharmacokinetics; [6]): 337 ± 60 ng/mL
C min (Phase I pharmacokinetics; [6]): 65 ± 19 ng/mL
T max (Phase I pharmacokinetics; repeated dose QD, 180 mg (n = 3)): 5 (3‐5) h
AUC(0‐inf) (Phase I pharmacokinetics; [7]): 239 ng·h/mL
AUC(0‐t) (Phase I pharmacokinetics; [7]): 222 ng·h/mL
C max (Phase I pharmacokinetics; [7]): 28 ng/mL
CL/F (Phase I pharmacokinetics; [7]): 127 L/h
T 1/2 (Phase I pharmacokinetics; [7]): 23 h
Vz/F (Phase I pharmacokinetics; [7]): 4180 L
T max (Phase I pharmacokinetics; single dose, 30 mg (n = 2)): 3 (1‐5) h
AUC(0‐inf) (Phase I pharmacokinetics; [8]): 554 ± 247 ng·h/mL
AUC(0‐t) (Phase I pharmacokinetics; [8]): 533 ± 257 ng·h/mL
C max (Phase I pharmacokinetics; [8]): 39 ± 5 ng/mL
CL/F (Phase I pharmacokinetics; [8]): 121 ± 43 L/h
T 1/2 (Phase I pharmacokinetics; [8]): 23 ± 8 h
Vz/F (Phase I pharmacokinetics; [8]): 3790 ± 1240 L
T max (Phase I pharmacokinetics; single dose, 60 mg (n = 3)): 3 (3‐5) h
AUC(0‐inf) (Phase I pharmacokinetics; [9]): 1120 ± 479 ng·h/mL
AUC(0‐t) (Phase I pharmacokinetics; [9]): 1080 ± 474 ng·h/mL
C max (Phase I pharmacokinetics; [9]): 86 ± 31 ng/mL
CL/F (Phase I pharmacokinetics; [9]): 103 ± 48 L/h
T 1/2 (Phase I pharmacokinetics; [9]): 15 ± 2 h
Vz/F (Phase I pharmacokinetics; [9]): 2310 ± 1360 L
T max (Phase I pharmacokinetics; single dose, 100 mg (n = 3)): 5 (3‐5) h
AUC(0‐inf) (Phase I pharmacokinetics; [10]): 4050 ± 3340 ng·h/mL
AUC(0‐t) (Phase I pharmacokinetics; [10]): 3960 ± 3230 ng·h/mL
C max (Phase I pharmacokinetics; [10]): 227 ± 118 ng/mL
CL/F (Phase I pharmacokinetics; [10]): 59 ± 50 L/h
T 1/2 (Phase I pharmacokinetics; [10]): 27 ± 12 h
Vz/F (Phase I pharmacokinetics; [10]): 1670 ± 617 L
T max (Phase I pharmacokinetics; single dose, 140 mg (n = 3)): 5 (3‐5) h
AUC(0‐inf) (Phase I pharmacokinetics; [11]): 2610 ± 921 ng·h/mL
AUC(0‐t) (Phase I pharmacokinetics; [11]): 2570 ± 933 ng·h/mL
C max (Phase I pharmacokinetics; [11]): 154 ± 38 ng/mL
CL/F (Phase I pharmacokinetics; [11]): 74 ± 22 L/h
T 1/2 (Phase I pharmacokinetics; [11]): 24 ± 10 h
Vz/F (Phase I pharmacokinetics; [11]): 2550 ± 1550 L
T max (Phase I pharmacokinetics; single dose, 180 mg (n = 3)): 2 (2‐5) h
C max and AUC(0‐ t ) versus dose (Phase I pharmacokinetics; up to 180 mg): Dose‐dependent increases
Dose‐limiting toxicity (DLT) ([1]; 1 mg QD to 140 mg QD, cycle 0‐cycle 1): No DLT was observed; also recorded: no DLT were reported
ALT increased, treatment‐related TEAE ([1]; 60 mg (n = 3), any grade): 1 (33.3) n (%)
Anemia, treatment‐related TEAE ([1]; 60 mg (n = 3), any grade): 1 (33.3) n (%)
Blood creatinine increased, treatment‐related TEAE ([1]; 60 mg (n = 3), any grade): 2 (66.7) n (%)
Diarrhea, treatment‐related TEAE ([1]; 60 mg (n = 3), any grade): 2 (66.7) n (%)
Lipase increased, treatment‐related TEAE ([1]; 60 mg (n = 3), any grade): 1 (33.3) n (%)
Nausea, treatment‐related TEAE ([1]; 60 mg (n = 3), any grade): 1 (33.3) n (%)
PPE syndrome, treatment‐related TEAE ([1]; 60 mg (n = 3), any grade): 1 (33.3) n (%)
Vomiting, treatment‐related TEAE ([1]; 60 mg (n = 3), any grade): 1 (33.3) n (%)
